Measurements reported in publication PMC6981294 (Molecular cell, 2019).
Ends that are not written are not given here.

T1: GST-WAPL 375-625 (human, UniProt Q7Z5K2 375-625)
T1 sequence (looked up): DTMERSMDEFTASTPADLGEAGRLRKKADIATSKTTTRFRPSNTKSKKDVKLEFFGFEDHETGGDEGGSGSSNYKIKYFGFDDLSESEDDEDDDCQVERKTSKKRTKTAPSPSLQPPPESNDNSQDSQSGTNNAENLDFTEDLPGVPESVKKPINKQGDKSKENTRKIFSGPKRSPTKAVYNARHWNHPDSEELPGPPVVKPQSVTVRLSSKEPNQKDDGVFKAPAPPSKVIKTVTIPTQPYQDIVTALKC

T2: CDC25A full length, recombinant (human, UniProt P30304 1-524)
T2 sequence (looked up): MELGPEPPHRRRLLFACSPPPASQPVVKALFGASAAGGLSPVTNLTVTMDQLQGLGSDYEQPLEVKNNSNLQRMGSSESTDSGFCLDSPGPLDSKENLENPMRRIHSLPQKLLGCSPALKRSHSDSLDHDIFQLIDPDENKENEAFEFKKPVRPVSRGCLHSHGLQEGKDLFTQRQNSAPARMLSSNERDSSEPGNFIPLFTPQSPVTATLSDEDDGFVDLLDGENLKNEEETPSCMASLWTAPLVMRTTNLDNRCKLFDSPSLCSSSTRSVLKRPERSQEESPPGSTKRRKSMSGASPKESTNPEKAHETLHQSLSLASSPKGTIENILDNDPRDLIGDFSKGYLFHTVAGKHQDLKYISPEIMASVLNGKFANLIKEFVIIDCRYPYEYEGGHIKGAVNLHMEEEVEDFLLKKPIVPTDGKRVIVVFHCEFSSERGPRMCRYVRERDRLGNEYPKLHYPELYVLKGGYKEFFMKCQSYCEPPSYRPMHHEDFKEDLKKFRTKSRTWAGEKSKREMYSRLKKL

T3: PPP4R3A EVH1 domain (Homo sapiens, UniProt Q6IN85)
T3 sequence (Q6IN85 2-117): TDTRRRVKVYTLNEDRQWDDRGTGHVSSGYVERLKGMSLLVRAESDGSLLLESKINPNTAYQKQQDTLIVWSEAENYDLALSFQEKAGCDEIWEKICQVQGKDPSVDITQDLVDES

B1: EVH1 domain of PPP4R3A (amino acids 2-117) (domain or fragment, human, UniProt Q6IN85 2-117, looked up)
chain: TDTRRRVKVYTLNEDRQWDDRGTGHVSSGYVERLKGMSLLVRAESDGSLLLESKINPNTAYQKQQDTLIVWSEAENYDLALSFQEKAGCDEIWEKICQVQGKDPSVDITQDLVDES

What follows are molecules tested against T1, GST-WAPL 375-625 (assay: ITC).

| binding result | Molecule |
| --- | --- |
| binds | B1 |

These molecules were tested against T2, CDC25A full length, recombinant (assay: ITC).

| binding result | Molecule |
| --- | --- |
| binds | B1 |

These molecules were tested against T3, PPP4R3A EVH1 domain (assay: ITC of peptides with the EVH1 domain from PPP4R3A).
Assay type: binding
Outline: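 Peptide in syringe, titrated at 25 °C into cell holding EVH1 domain: one 0.4 μl injection, then 19 × 2 μl at 150 s spacing, stirring 750 rpm. Peptide-into-buffer controls run. Heats normalised per mole injectant, fitted to single-site model.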

| Kd | Molecule |
| --- | --- |
| 119 µM | DPDTELMPPAPPKRPHPL [MCE1-P4A] |
| 3.78 µM | DPDTEAMPPPPPKRPHPL [MCE1-L(-1)A] |
| 1.49 µM | DPDTELMPPPAPKRPHPL [MCE1-P5A] |
| 1.4 µM | DPDTELMPPPPAKRPHPL [MCE1-P6A] |
| 7.58 µM | DPDTELMPAPPPKRPHPL [MCE1-P3A] |
| 85.6 µM | DPDTELAPPPPPKRPHPL [MCE1-M1A] |

These molecules were tested against B1 (assay: ITC).

| Kd | Molecule |
| --- | --- |
| 53 µM | PFTFKVAAPPPS [model peptide P4: Ala] |
| 7.93 µM | DPDTELMAPPPPKRPHPL [MCE1 peptide MCE1-P2A] |
| 0.98 µM | DPDTELMPPPPPKRPHPL [MCE1 MxPP motif peptide] |
| 53 µM | PFTAKVPAPPPS [model peptide P1: Ala] |
